Test results published in PMC3346155 (Drug Design, Development and Therapy, 2012).
“Also recorded” adds a separate entry of the source. *1 amine or outer side, *2 acyl side, *3 side chain or, on linkers, in order; H or OH if unused. Where a SMILES comes first, the peptide text is derived from it. Side-chain parts run from the residue outwards. [ ]: non-standard residue; d: D form. The star is where a group is joined. Ethylenediamine = C(CN[*:2])N[*:1]; Hyp = O=C(O)[C@@H]1C[C@@H](O)CN1; Phg = N[C@H](C(=O)O)c1ccccc1; CO = O=C([*:1])[*:2]; Bn = c1ccc(C*)cc1

What was measured:
human sst1 = conditions: cited from earlier work; for IC50: read-out: IC50, binding affinity to sst1, human sst1, mean ± SEM
human sst2 = conditions: cited from earlier work; for IC50: read-out: IC50, binding affinity to sst2, human sst2, mean ± SEM
human sst5 = conditions: cited from earlier work; for IC50: read-out: IC50, binding affinity to sst5, human sst5, mean ± SEM
human sst4 = conditions: read-out: IC50, binding affinity to sst4, mean ± SEM; cited from earlier work
human sst3 = conditions: cited from earlier work; for IC50: read-out: IC50, binding affinity to sst3, human sst3, mean ± SEM
[1] = Plasma pharmacokinetics after a single subcutaneous dose in healthy volunteers; type: in vivo, human
Method in brief: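 Single s.c. dose in healthy males. Blood was drawn by venipuncture or forearm cannula up to 144 h post-dose and centrifuged to plasma. Drug was quantified by validated radioimmunoassay (LLOQ 0.03 ng/mL); values below the LLOQ were set to zero. Parameters came from non-compartmental analysis, reported as median (range) for tmax and mean ± SD otherwise. Dose proportionality was tested by a log-dose versus log-parameter linear model.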

[2] = Blood glucose levels after a single subcutaneous dose in healthy volunteers; type: in vivo, human
Method in brief: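 Healthy males aged 18–40 received one s.c. dose (1–1200 μg) or placebo between 8 and 9 am, about 1 h after a light standardized meal. Blood glucose was measured by the central standard laboratory panel at these times: pre-breakfast before dosing; before and 60 min after a standard lunch on Day –1 and Day 1; 2 h post-dose; and 23 h post-dose on Day 2.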

[3] = compared with octreotide; cited from earlier work
[4] = test system: GHRH-stimulated GH secretion; test: GHRH stimulation test, GH suppression in healthy volunteers; type: in vivo, human; conditions: for Emax, maximum GH reduction: value ± standard error
Method in brief: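 The GHRH stimulation test ran on Day –1 and Day 1. A 1 μg/kg GHRH bolus was given about 3 h after the s.c. dose. Plasma GH was sampled at −60 and 0 min and up to 120 min after GHRH, and measured by chemiluminescence assay (LLOQ 0.06 ng/mL).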

[5] = Safety and tolerability of a single subcutaneous dose in healthy volunteers; type: in vivo, human
Method in brief: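 Randomized, double-blind, placebo-controlled ascending single s.c. doses; cohorts had 4–8 active and 2 placebo subjects. Subjects were confined from about 36 h pre-dose until 48-h safety results were available, with follow-up over 7 days. AEs came from self-report, investigator questioning, examination or laboratory tests. Laboratory abnormalities counted as AEs only if symptomatic or treated. SAEs were recorded until 4 weeks after the trial. Laboratory tests were run centrally, with descriptive statistics.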

[6] = male, human, plasma, sc, 2.5 ug
[7] = male, human, plasma, sc, 100 ug
[8] = male, human, plasma, sc, 200 ug
[9] = male, human, plasma, sc, 300 ug
[10] = male, human, plasma, sc, 600 ug
[11] = male, human, plasma, sc, 1200 ug
[12] = single s.c. dose, across dose levels, healthy male volunteers
[13] = single s.c. dose 1200 μg, n = 6

Lanreotide [reference compound]
IC50 (human sst1): 180 ± 20 nM | IC50 (human sst2): 0.54 ± 0.08 nM | IC50 (human sst5): 17 ± 5 nM | IC50 (human sst4): 230 ± 40 nM | IC50 (human sst3): 14 ± 9 nM

Octreotide [reference compound]
IC50 (human sst1): 280 ± 80 nM | IC50 (human sst2): 0.38 ± 0.08 nM | IC50 (human sst5): 6.3 ± 1 nM | IC50 (human sst4): > 1000 nM | IC50 (human sst3): 7.1 ± 1.4 nM

NCCCC[C@@H]1NC(=O)[C@@H](Cc2c[nH]c3ccccc23)NC(=O)[C@H](c2ccccc2)NC(=O)[C@@H]2C[C@@H](OC(=O)NCCN)CN2C(=O)[C@H](Cc2ccccc2)NC(=O)[C@H](Cc2ccc(OCc3ccccc3)cc2)NC1=O [Pasireotide] (cyclo([Hyp]([CO-Ethylenediamine])[Phg][dW]KY(Bn)F))
AUC(0-t) [1, 6]: 0.11 ± 0.09 ng·h/mL | Cmax [1, 6]: 0.06 ± 0.01 ng/mL | Tmax [1, 6]: 15 min | AUC(0-t) ([1]; male, human, plasma, sc, 10 ug): 0.66 ± 0.25 ng·h/mL | Cmax ([1]; male, human, plasma, sc, 10 ug): 0.24 ± 0.06 ng/mL | Tmax ([1]; male, human, plasma, sc, 10 ug): 15 min | Vd/F ([1]; male, human, plasma, sc, 10 ug): 38.1 L | AUC(0-t) ([1]; male, human, plasma, sc, 30 ug): 2.78 ± 1.02 ng·h/mL | Cmax ([1]; male, human, plasma, sc, 30 ug): 0.72 ± 0.17 ng/mL | Tmax ([1]; male, human, plasma, sc, 30 ug): 15 min | Vd/F ([1]; male, human, plasma, sc, 30 ug): 105 ± 5.7 L | half-life ([1]; male, human, plasma, sc, 30 ug): 444 ± 132 min | AUC(0-inf) [1, 7]: 9.59 ± 2.44 ng·h/mL | AUC(0-t) [1, 7]: 9.1 ± 2.37 ng·h/mL | CL/F [1, 7]: 183 mL/min | Cmax [1, 7]: 2.23 ± 0.45 ng/mL | Tmax [1, 7]: 30 min | Vd/F [1, 7]: 131 ± 41 L | AUC(0-inf) [1, 8]: 17.5 ± 3.82 ng·h/mL | AUC(0-t) [1, 8]: 16.8 ± 3.65 ng·h/mL | CL/F [1, 8]: 198 mL/min | Cmax [1, 8]: 3.73 ± 0.9 ng/mL | Tmax [1, 8]: 22.8 min | Vd/F [1, 8]: 162 ± 33.9 L | AUC(0-inf) [1, 9]: 27.1 ± 6.98 ng·h/mL | AUC(0-t) [1, 9]: 26 ± 6.87 ng·h/mL | CL/F [1, 9]: 198 mL/min | Cmax [1, 9]: 4.71 ± 1.79 ng/mL | Tmax [1, 9]: 22.8 min | Vd/F [1, 9]: 180 ± 44.3 L | AUC(0-inf) [1, 10]: 78.6 ± 12.3 ng·h/mL | AUC(0-t) [1, 10]: 75.6 ± 11.2 ng·h/mL | CL/F [1, 10]: 130 mL/min | Cmax [1, 10]: 15.6 ± 3.25 ng/mL | Tmax [1, 10]: 30 min | Vd/F [1, 10]: 464 ± 440 L | AUC(0-inf) [1, 11]: 93.6 ± 13.6 ng·h/mL | AUC(0-t) [1, 11]: 90.4 ± 13.2 ng·h/mL | CL/F [1, 11]: 218 mL/min | Cmax [1, 11]: 22.2 ± 5.53 ng/mL | Tmax [1, 11]: 30 min | Vd/F [1, 11]: 1190 ± 1570 L | half-life [1, 11]: 546 ± 126 min | partial AUC in the γ phase as contribution to total AUC∞ ([1]; single s.c. dose, 600 μg and 1200 μg, healthy male volunteers): < 15% | Tmax [1, 12]: 15 to 30 min | t½,β (effective elimination half-life), mean [1, 12]: 420 to 660 min | Vz/F, mean value ([1]; single s.c. dose, low doses (10 μg), healthy male volunteers): 40 L | higher binding affinity for sst1 compared with octreotide (human sst1; ratio versus octreotide): 30 fold | IC50 (human sst1): 9.3 ± 0.1 nM | lower affinity for sst2 compared with octreotide (human sst2; ratio versus octreotide): 2.6 times | IC50 (human sst2): 1 ± 0.1 nM | glucose values ([2]; all dose groups, twenty-three hours after the injection): normal for all groups | blood glucose levels ([2]; doses between 200 μg and 1200 μg, 2–6 hours after administration, resolved by 23 hours post-dosing): Transient elevations in blood glucose levels | glucose levels ([2]; single s.c. dose 600 μg and 1200 μg, six hours after administration): higher than those of placebo recipients | higher binding affinity for sst5 than endogenous somatostatin (human sst5; ratio versus endogenous somatostatin): 2 fold | higher binding affinity for sst5 compared with octreotide (human sst5; ratio versus octreotide): 39 fold | IC50 (human sst5): 0.16 ± 0.01 nM | metabolic stability [3]: greater metabolic stability than octreotide | IC50 (human sst4): > 1000 nM | higher binding affinity for sst3 compared with octreotide (human sst3; ratio versus octreotide): 5 fold | Emax, maximum GH reduction ([4]; non-linear Emax model for GH AUC ratio versus Cavg): 0.99 ± 0.03 | Emax, maximum GH reduction ([4]; non-linear Emax model for GH AUC ratio versus dose): 1.00 ± 0.00 | GH suppression ([4]; single pasireotide doses between 200 μg and 1200 μg s.c.): 79%–96% | decrease in GH AUC2h ([4]; single s.c. dose 30–100 μg): approximately 45% | reduction in GH AUC2h ([4]; single s.c. doses between 1 μg and 10 μg): No reduction | AEs considered related to the study drug ([5]; observed in the 1200 μg dose group only, of a total of 12 AEs in the study): eight | increased lipase level ([5]; one subject, single s.c. dose 10 μg, 48 hours post-dose, normal range 23–300 U/L): 523 U/L | subjects who experienced at least one AE [5, 13]: 6 subjects | subjects who experienced nausea [5, 13]: five | deaths, serious adverse events, clinically significant changes in laboratory values, vital signs or ECG ([5]; single s.c. dose 1–1200 μg, any dose, healthy male volunteers): no serious adverse events observed at any dose; also recorded: no reports of death, SAEs, or clinically significant changes in laboratory values, vital signs or ECG parameters | tolerability ([5]; single s.c. dose 1–1200 μg, healthy male volunteers): generally well tolerated | maximum tolerable dose ([5]; single s.c. dose, tested range 1–1200 μg, healthy male volunteers): not established within the tested range
